# High-throughput results: PubChem BioAssay, several laboratories
# The list is not random: actives were taken first. Their share in the collection is about 27%.
# CYP2C19 inh = blockers of cytochrome P450 2C19 activity – biochemical, luminescence, ADME assay, primary screen; P33261; inhibition, % at 5 µM; CYP2C19 Supersomes, luciferin-H EGE luminescence, 30 min; 96,000 tested, 21% active; AID 778, 2007;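 active = CYP2C19 inhibition above a set limit at 5 µM in the primary screen, cut at about 50% in these data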;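 also: plate controls were negative control wells for no effect and 2.5 mM tranylcypromine positive control for full effect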
# Target sequence (P33261 whole entry, looked up): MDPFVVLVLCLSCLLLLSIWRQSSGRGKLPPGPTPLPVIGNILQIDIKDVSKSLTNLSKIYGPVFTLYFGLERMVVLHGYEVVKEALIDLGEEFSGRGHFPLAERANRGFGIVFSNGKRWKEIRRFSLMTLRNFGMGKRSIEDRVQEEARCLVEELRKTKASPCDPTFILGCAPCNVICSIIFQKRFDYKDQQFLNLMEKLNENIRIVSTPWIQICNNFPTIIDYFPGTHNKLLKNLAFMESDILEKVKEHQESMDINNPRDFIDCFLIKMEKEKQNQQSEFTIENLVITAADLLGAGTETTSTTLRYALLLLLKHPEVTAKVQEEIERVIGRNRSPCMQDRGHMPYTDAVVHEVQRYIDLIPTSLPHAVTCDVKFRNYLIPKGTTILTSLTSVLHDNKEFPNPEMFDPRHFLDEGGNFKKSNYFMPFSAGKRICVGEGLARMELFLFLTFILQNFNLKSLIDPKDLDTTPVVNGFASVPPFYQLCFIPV
# CYP2C9 inhib = blockers of cytochrome P450 2C9 activity – biochemical, luminescence, ADME assay, primary screen. P11712. CYP2C9 Supersomes, luciferin-H conversion. inhibition, % at 5 µM. 96,000 tested, 20% active. AID 777, 2007;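 active = blocking of liver enzyme CYP2C9 beyond about 50% at 5 µM, limit read from the data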
# Cav3 T inh = Cav3.2 calcium influx blockers – cell-based, Fluo-4 calcium fluorescence, FDSS, MLSMR library, primary screen; Voltage-dependent T-type calcium channel subunit alpha-1H (Homo sapiens), O95180; Cav3.2-expressing cells; active compounds read low; B-score at 10 µM; 100,000 tested, 4% active; AID 449739, 2010;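 active = single-dose well whose peak fluorescence ratio is a statistical outlier from its plate by either plate-standardised score or position-corrected B-score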
# CYP2C9 activ = human CYP2C9 activators, primary screen, biochemical, luminescence | Cytochrome P450 2C9 (Homo sapiens), P11712 | recombinant CYP2C9, luciferin-H conversion; active compounds read high; factor 1 = untreated enzyme, 0 = blocked | activation factor at 5 µM | 96,000 tested, 1.4% active | AID 1024, 2008;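 active = activation factor of 2 or more for CYP2C9 at a 5 µM dose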;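 also: 0 = sulfaphenazole-blocked wells and 1 = vehicle-only wells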
# CYP2C19 act = human CYP2C19 activators, primary screen, biochemical, luminescence; recombinant CYP2C19, luciferin-H EGE luminescence; active compounds read high; 0 = fully inhibited enzyme, 1 = untreated enzyme; activation factor at 5 µM; 96,000 tested, under 10 active;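 active = activation factor of at least 2 at 5 µM in the primary screen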;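 also: 0 = wells with 2.5 mM tranylcypromine and 1 = vehicle-only wells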
# Rev-RRE block = HIV-1 Rev-RRE binding inhibitors, primary screen, biochemical, FRET, protein-RNA interaction | P05866 | Rev peptide-RRE RNA binding | 97,000 tested, 0.79% active | AID 704, 2007 | inhibition, % at 8 µM;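 active = inhibition above the screen-wide mean plus 3 SD, cut at about 35% in these data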;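 also: 0% = median DMSO wells and 100% = median Neomycin B control wells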
# Target sequence (P05866 whole entry, looked up): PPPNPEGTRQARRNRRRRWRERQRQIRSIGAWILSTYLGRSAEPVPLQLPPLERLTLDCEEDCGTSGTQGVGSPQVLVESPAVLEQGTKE
#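 Test system – labelled RRE RNA duplex and labelled Rev peptide · Signal – fluorescein-to-Cy5 FRET, 480 nm excitation · Evaluation – % inhibition of FRET ratio versus controls · Benchmarks – DMSO low control, neomycin B high control · Incubation – 5 min RNA-compound premix plus 15 min binding step, 25 °C · Medium – HEPES pH 7.5 salt buffer with EDTA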
# Active calls of the source: *; . = no result shown; [ ] = another dose, or the depositor's remark.
SMILES,CYP2C19 inh,CYP2C9 inhib,Cav3 T inh,CYP2C9 activ,CYP2C19 act,Rev-RRE block
CCn1c(Cc2ccccc2)nnc1SCC(=O)Nc1ccc(S(N)(=O)=O)cc1,6,18,0.13,0.8,0.9,2
O=C1CC(c2ccc(F)cc2)CC(O)=C1C1NCCc2ccccc21 (stereo not given),-7,2,0.18,1,1.1,5
Cc1ccc(Nc2nnc(SCC(=O)NCc3ccco3)s2)cc1,44,58*,-1.1,0.4,0.6,.
O=c1n(Cc2ccccc2F)c2ccccc2n1Cc1ccccc1F,.,.,-1.9,.,.,11
Cc1ccc(SCc2cc(=O)[nH]c(N3CCOCC3)n2)cc1,8,-8,0.53,1.1,0.9,3
O=C(Nc1c(F)cccc1F)c1cnc(N2CCN(c3ccccn3)CC2)c2ccccc12,36,65*,-2.4,0.4,0.6,12
O=C(NC1CCCCC1)c1noc2c1CCCCC2,94*,20,-0.06,0.8,0.1,.
O=C(COc1ccccc1)Nc1cccc2c1CCCC2,11,-106,-2.7,2.1*,0.9,6
Cc1c(Cl)cccc1-n1ccnc1SCC(=O)O,7,67*,0.25,0.3,0.9,2
N#Cc1ccc(-c2ccccc2)nc1SCC(=O)c1cccc(Cl)c1,31,63*,-0.54,0.4,0.7,36
Cc1cc(NC(=O)CSc2cn(CCNC(=O)c3ccccc3)c3ccccc23)no1,90*,94*,-3.4,0.1,0.1,5
Cc1nn(-c2ccccc2)c(C)c1/C=N/NC(=O)CSc1nc2ccccc2c(=O)n1-c1ccc(Br)cc1,32,51*,-0.41,0.5,0.7,-2
CCOC(=O)C1CCN(CC(=O)Nc2c(C(=O)OC)[nH]c3cccc(C)c23)CC1,32,26,1.3,0.7,0.7,-4
CCOC(=O)Cc1csc(SC(C)C(=O)Nc2ccc(NC(C)=O)cc2)n1 (stereo not given),68*,91*,0.19,0.1,0.3,2
COc1ccc(CN=Cc2[nH]c3ccc(Br)c(Cl)c3c2O)cc1,2,7,.,0.9,1,125*[fluorescence artefact?]
CC(C)Oc1cccc(C(=O)O)c1,1,6,-0.069,0.9,1,12
CCOc1ccccc1C(=O)Nc1ccc(-c2nnc(-c3ccc(C)cc3)o2)cc1,.,.,.,.,.,11
COc1cccc(CSc2nnc(CSc3nc4nc(C)cc(C)n4n3)s2)c1,98*,44,-0.24,0.6,0,6
Cc1ccc(C)c(Cn2nnc3c(=O)[nH]c(C4CCN(C(=O)c5cccs5)CC4)nc32)c1,51*,88*,-4.1,0.1,0.5,15
Cc1cc(C)n(C(=O)c2cccc(S(=O)(=O)N3CCCC3)c2)n1,76*,72*,0.078,0.3,0.2,.
O=C(NCC1CCCO1)C1CCN(S(=O)(=O)c2cccc3nonc23)CC1 (stereo not given),2,-45,0.045,1.4,1,2
Cc1ccc(NC(=O)c2ccc3c(c2)OCCO3)cc1,7,14,-0.61,0.9,0.9,-1
Cc1noc(C)c1C(=O)NCCCc1ccccc1,53*,53*,-0.78,0.5,0.5,.
Cc1noc(C)c1COC(=O)c1ccccc1Sc1ccccc1C#N,59*,74*,-3.5,0.3,0.4,5
C=CC1=C2C=C(C3CC3)N(C3CC3)C=C2C(=O)C(C)(OC(=O)c2ccco2)C1=O (stereo not given),.,.,0.043,.,.,.
SMILES,CYP2C19 inh,CYP2C9 inhib,Cav3 T inh,CYP2C9 activ,CYP2C19 act,Rev-RRE block
Cc1ccc(C(=O)N(c2ccccc2)C2CC(C)N(C(=O)c3ccco3)c3ccccc32)cc1 (stereo not given),52*,94*,-5.6*,0.1,0.5,-1
O=C(NCc1cccnc1)/C(=C/c1ccc(-c2ccc(Cl)cc2)o1)S(=O)(=O)c1ccccc1,67*,49,-1.1,0.5,0.3,1
COC(=O)COc1ccc(S(=O)(=O)Nc2cc(OC)ccc2OC)cc1,99*,-86,0.58,1.9,0,1
O=S(=O)(NCCOC12CC3CC(CC(C3)C1)C2)c1cccc2nsnc12,97*,-31,.,1.3,0,13
CCCOc1ccc(-c2nc(C#N)c(NCCCn3ccnc3)o2)cc1,.,.,-0.2,.,.,7
CC1CCOC2(O1)C(=O)N(CN1CCN(c3cccc(Cl)c3)CC1)c1ccccc12 (stereo not given),11,5,0.32,1,0.9,4
O=C(CN(Cc1ccccc1Cl)C(=O)c1ccc(CN2CCOCC2)o1)NCC1CCCO1 (stereo not given),0,1,-0.0092,1,1,1
Cc1ccc(-c2nc(N/N=C/c3cccc([N+](=O)[O-])c3)c3ccccc3n2)cc1,.,.,-0.087,.,.,-2
COc1ccc(C2c3cc(OC)c(OC)cc3CCN2C2CC(=O)N(c3ccccc3)C2=O)cc1OC (stereo not given),16,50,1.1,0.5,0.8,3
CCc1ccc2oc(-c3cc(N)ccc3Cl)nc2c1,53*,26,-0.82,0.7,0.5,.
CC(C)(C)c1cc(NC(=O)c2cc(F)c(F)c(F)c2F)no1,-12,-10,0.28,1.1,1.1,.
COC(=O)C(NC(=O)c1ccc(F)cc1)(Nc1ncc(S(=O)(=O)c2ccc([N+](=O)[O-])cc2)s1)C(F)(F)F (stereo not given),50*,88*,-8.2*,0.1,0.5,10
COc1ccc(-c2nn(-c3ccccc3)cc2/C=N/NS(=O)(=O)c2ccccc2)cc1,8,63*,.,0.4,0.9,2
C/C(N)=C(/C#N)C(=O)COC(=O)c1cc(S(=O)(=O)N2CCCCC2)ccc1C,51*,20,.,0.8,0.5,12
Cc1ccc(NS(=O)(=O)c2ccc(C(=O)N3CCN(c4ccccn4)CC3)cc2)cc1,12,47,-3.7,0.5,0.9,13
CCOC(=O)C1=C(c2ccccc2)N2CCN=C2S1,.,.,.,.,.,4
O=C1CC2C(CC(OC(=O)c3ccc(-c4ccccc4)cc3)C2CO)O1 (stereo not given),48,72*,.,0.3,0.5,11
Cc1ccc(NC(=S)NCCO)c(C)c1,5,-2,-0.12,1,1,3
CN(C)C(CNS(=O)(=O)c1ccc(F)cc1)c1cccnc1 (stereo not given),24,3,0.21,1,0.8,7
COc1ccccc1NC(=O)N1CCN(c2ccccn2)CC1,25,-78,-1.9,1.8,0.7,9
O=C(c1ccncc1)N1CCN(C(=O)c2cccc3ccccc23)CC1,48,30,0.5,0.7,0.5,3
